By IC50 is commonly meant the point on the concentration scale where inhibition reaches its midpoint. The term Cmax denotes the peak of the concentration-time curve. Broadly, the Tmax is the time from dosing to the highest level. Broadly, the half-life is how long it takes for the measured level to halve. Read a low half-life as fast loss. The term AUC denotes the area under the concentration-time curve, a measure of exposure. A higher AUC goes with high exposure.

Structures are written as SMILES. Active and inactive are the calls of the source. No cut-off for these calls is given here.

Series [1] concerns Mus musculus. Briefly: Toxicity in nude mouse xenografted with human A431 cells assessed as weight loss at 200 mg/kg/day, po qd after 12 days. It is filed as organism-based, A-431. Also on record: route oral. The note with it: in vivo, 288 h. A digest of the protocol:
(§1)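 A431 xenograft; dosing began once tumours reached 50–150 mm³. Mice randomized, n = 6/group, given test agent, gefitinib reference or vehicle by oral gavage once daily at 200 mg/kg/day. Body weight and tumour volume recorded twice weekly; mortality and weight loss noted over treatment (tumour mass read on days 0, 4, 7, 10, 12).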
(In general: Xenograft models place foreign cells or tissue in a host animal.)

The subject of series [2] is Mus musculus. The series is described as follows: Toxicity in nude mouse xenografted with human A431 cells assessed as mortality at 200 mg/kg/day, po qd after 12 days. Also on record: route oral. The format is organism-based, A-431. Particulars: in vivo, 288 h. In outline: as §1
For series [3], the system named is Epidermal growth factor receptor (Homo sapiens), P00533 [T790M]. Briefly: Inhibition of EGFR T790M mutant (unknown origin) incubated for 5 mins prior to ATP addition measured after 30 mins by HTRF method. The format is protein assay.
In series [4] the target is Cytochrome P450 3A4 (Homo sapiens, UniProt P08684). The series is described as follows: Inhibition of human recombinant CYP3A4 after 20 mins by LC/MS/MS analysis. The format is ADME.
Series [5] deals with Cytochrome P450 2C9 (Homo sapiens, UniProt P11712). Briefly: Inhibition of human recombinant CYP2C9 after 20 mins by LC/MS/MS analysis. The format is ADME.
In series [6] the target is Cytochrome P450 2D6 (Homo sapiens, UniProt P10635). Briefly: Inhibition of human recombinant CYP2D6 after 20 mins by LC/MS/MS analysis. It is filed as ADME.
For series [7], the target named is T1, Cytochrome P450 1A2 (Homo sapiens, UniProt P05177).
T1 sequence (P05177 whole entry): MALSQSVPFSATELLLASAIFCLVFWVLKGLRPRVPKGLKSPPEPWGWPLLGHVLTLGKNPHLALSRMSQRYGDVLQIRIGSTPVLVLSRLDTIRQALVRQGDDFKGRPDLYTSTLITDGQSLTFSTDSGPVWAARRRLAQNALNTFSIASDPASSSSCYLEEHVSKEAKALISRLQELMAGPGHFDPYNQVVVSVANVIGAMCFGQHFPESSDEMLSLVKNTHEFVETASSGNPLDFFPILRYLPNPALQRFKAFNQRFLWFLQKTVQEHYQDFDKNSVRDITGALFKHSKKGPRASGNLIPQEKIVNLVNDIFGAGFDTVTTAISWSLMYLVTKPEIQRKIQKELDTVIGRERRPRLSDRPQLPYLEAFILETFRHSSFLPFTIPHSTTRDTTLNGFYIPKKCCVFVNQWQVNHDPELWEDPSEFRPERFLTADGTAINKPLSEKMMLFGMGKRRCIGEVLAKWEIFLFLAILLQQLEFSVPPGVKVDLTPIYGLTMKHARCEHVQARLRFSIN
Briefly: Inhibition of human recombinant CYP1A2 after 20 mins by LC/MS/MS analysis. It is filed as ADME.

Series [8] deals with K562. The series is described as follows: Cytotoxicity against human K562 cells after 48 hrs by CellTiter-Glo assay. The note with it: K562, 48 h. It is filed as functional, cell-based. (In ATP-based viability assays light output follows the ATP content of the culture.)
The subject of series [9] is SW-620. The series is described as follows: Cytotoxicity against human SW620 cells after 48 hrs by CellTiter-Glo assay. The format is functional, cell-based. The note with it: SW-620, 48 h.
Series [10] concerns A549. Briefly: Cytotoxicity against human A549 cells after 48 hrs by CellTiter-Glo assay. The format is functional, cell-based. Particulars: A549, 48 h.
Series [11] concerns the target T2, Epidermal growth factor receptor (Homo sapiens, UniProt P00533). The series is described as follows: Ratio of IC50 for wild type EGFR in human A431 cells to IC50 for wild type EGFR (unknown origin). The format is cell-based. The note with it: A-431.
The target in series [12] is T2, Epidermal growth factor receptor. The series is described as follows: Inhibition of wild type EGFR (unknown origin) incubated for 5 mins prior to ATP addition measured after 30 mins by HTRF method.
Series [13] concerns A-431. Briefly: animal or person. The format is functional, Homo sapiens. Particulars: Mus musculus, A-431, 288 h, route oral, read-out: TGI.
Series [14] concerns Mus musculus. The series is described as follows: Oral bioavailability in BALB/c mouse at 10 mg/kg. The format is ADME, organism-based. The note with it: in vivo. A digest of the protocol:
(§2)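 Mice (12 per treatment group) received a single dose, either intravenously at 3 mg/kg or orally at 10 mg/kg. Plasma exposure was followed over 24 h to derive AUC(0–24 h) in μM·min, t1/2 and tmax in min, and Cmax in μM. Oral bioavailability (F%) was derived from the oral versus i.v. data.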

Series [15] is described as follows: Cmax in BALB/c mouse at 10 mg/kg, po. It is filed as ADME, organism-based. Also on record: dose 10 mg/kg, route oral. The note with it: in vivo. A digest of the protocol: as §2
Series [16] in a line: Cmax in BALB/c mouse at 3 mg/kg, iv. The format is ADME, organism-based. Also on record: dose 3 mg/kg, route intravenous. Particulars: in vivo. In outline:
as §2

The nature of series [17]: Tmax in BALB/c mouse at 10 mg/kg, po. The format is ADME, organism-based. Also on record: dose 10 mg/kg, route oral. Particulars: in vivo. A digest of the protocol: as §2
The nature of series [18]: Tmax in BALB/c mouse at 3 mg/kg, iv. The format is ADME, organism-based. Particulars: in vivo. Also on record: dose 3 mg/kg, route intravenous. A digest of the protocol: as §2
Series [19] in a line: Half life in BALB/c mouse at 10 mg/kg, po. The format is ADME, organism-based. Also on record: dose 10 mg/kg, route oral. The note with it: in vivo. In outline:
as §2

The subject of series [20] is Mus musculus. The series is described as follows: AUC (0 to 24 hrs) in BALB/c mouse at 10 mg/kg, po. Also on record: time < 24 hr, dose 10 mg/kg, route oral. It is filed as ADME, organism-based, Plasma. The note with it: in vivo. In outline: as §2
A short description of series [21]: Half life in BALB/c mouse at 3 mg/kg, iv. Also on record: dose 3 mg/kg, route intravenous. It is filed as ADME, organism-based. Particulars: in vivo. A digest of the protocol:
as §2

Series [22] has as its system Mus musculus. The series is described as follows: AUC (0 to 24 hrs) in BALB/c mouse at 3 mg/kg, iv. It is filed as ADME, organism-based, Plasma. Also on record: time < 24 hr, dose 3 mg/kg, route intravenous. The note with it: in vivo. In outline:
as §2

In series [23] the target is Voltage-gated inwardly rectifying potassium channel KCNH2 (Homo sapiens, UniProt Q12809). The series is described as follows: Inhibition of human ERG channel by patch clamp assay. (In general: The patch-clamp technique gives a direct electrical read-out from membranes.)
The target in series [24] is T2, Epidermal growth factor receptor. Particulars: A-431, at 1 µM.

T2 sequence (P00533 whole entry): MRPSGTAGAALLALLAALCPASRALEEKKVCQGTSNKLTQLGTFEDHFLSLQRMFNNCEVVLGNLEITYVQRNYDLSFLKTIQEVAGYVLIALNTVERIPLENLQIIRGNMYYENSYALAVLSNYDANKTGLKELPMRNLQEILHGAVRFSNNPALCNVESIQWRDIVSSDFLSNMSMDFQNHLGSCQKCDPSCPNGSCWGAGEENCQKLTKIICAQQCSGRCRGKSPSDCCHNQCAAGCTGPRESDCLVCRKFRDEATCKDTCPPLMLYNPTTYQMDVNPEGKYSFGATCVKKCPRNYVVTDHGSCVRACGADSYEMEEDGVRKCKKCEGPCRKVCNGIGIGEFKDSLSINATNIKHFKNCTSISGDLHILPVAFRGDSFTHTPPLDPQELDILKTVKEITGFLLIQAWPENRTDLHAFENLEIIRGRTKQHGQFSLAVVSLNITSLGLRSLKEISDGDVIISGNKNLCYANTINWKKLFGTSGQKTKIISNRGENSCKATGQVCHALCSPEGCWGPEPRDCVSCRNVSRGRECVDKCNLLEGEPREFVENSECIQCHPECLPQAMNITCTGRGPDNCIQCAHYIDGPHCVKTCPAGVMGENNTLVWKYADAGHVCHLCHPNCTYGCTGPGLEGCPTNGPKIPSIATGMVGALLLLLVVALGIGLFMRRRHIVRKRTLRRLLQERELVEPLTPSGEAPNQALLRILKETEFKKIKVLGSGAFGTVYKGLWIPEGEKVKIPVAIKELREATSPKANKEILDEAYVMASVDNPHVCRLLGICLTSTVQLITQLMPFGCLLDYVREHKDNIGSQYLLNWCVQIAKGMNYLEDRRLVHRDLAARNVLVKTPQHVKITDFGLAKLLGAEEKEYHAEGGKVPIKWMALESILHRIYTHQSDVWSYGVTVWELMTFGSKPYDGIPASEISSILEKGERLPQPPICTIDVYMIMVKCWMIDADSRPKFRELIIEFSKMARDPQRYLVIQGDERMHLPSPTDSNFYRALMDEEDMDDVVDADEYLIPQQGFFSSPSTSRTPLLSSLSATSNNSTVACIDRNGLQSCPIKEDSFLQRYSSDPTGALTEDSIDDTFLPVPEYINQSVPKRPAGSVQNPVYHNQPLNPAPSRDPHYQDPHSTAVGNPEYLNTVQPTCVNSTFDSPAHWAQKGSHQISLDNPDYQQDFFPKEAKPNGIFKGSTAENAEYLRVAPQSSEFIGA
Cytochrome P450 2D6, sequence (P10635 whole entry): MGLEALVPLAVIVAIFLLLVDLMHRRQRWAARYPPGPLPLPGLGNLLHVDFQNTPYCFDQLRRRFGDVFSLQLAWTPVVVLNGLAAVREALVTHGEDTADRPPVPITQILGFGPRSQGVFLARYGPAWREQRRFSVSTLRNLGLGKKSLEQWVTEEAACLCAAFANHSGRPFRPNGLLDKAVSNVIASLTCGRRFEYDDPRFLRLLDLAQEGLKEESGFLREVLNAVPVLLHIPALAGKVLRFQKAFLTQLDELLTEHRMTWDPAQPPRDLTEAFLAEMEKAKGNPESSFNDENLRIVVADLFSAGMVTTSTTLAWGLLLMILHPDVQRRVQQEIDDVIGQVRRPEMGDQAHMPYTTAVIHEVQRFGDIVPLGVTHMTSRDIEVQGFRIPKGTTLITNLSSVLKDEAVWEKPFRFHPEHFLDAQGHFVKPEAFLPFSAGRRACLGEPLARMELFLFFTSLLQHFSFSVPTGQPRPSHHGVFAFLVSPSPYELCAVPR
Cytochrome P450 2C9, sequence (P11712 whole entry): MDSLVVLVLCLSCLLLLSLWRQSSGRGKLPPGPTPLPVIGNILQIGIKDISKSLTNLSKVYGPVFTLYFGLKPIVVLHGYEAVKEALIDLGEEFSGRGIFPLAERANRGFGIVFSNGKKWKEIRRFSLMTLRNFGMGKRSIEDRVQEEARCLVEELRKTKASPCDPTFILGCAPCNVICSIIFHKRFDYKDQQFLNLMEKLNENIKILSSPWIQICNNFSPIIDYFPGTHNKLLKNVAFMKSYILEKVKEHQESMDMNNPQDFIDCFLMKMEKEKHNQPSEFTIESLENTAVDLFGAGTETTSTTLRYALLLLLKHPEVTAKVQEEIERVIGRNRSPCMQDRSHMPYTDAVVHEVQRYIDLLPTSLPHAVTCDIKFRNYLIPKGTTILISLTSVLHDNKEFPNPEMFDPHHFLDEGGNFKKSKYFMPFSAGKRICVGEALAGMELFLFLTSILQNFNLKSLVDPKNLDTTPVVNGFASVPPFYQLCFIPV
Cytochrome P450 3A4, sequence (P08684 whole entry): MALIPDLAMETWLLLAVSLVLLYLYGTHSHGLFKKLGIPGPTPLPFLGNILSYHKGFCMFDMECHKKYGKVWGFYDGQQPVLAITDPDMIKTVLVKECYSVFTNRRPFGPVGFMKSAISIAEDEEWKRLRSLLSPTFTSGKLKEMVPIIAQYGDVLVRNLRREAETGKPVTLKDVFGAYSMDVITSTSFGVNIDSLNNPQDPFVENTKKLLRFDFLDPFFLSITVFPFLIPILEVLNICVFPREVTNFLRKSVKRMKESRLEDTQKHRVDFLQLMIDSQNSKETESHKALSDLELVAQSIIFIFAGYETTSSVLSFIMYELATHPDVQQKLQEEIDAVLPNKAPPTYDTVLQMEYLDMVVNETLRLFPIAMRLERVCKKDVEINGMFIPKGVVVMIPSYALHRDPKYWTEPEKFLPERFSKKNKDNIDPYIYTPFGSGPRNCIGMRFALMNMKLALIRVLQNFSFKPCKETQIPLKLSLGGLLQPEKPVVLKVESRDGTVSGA
Epidermal growth factor receptor (Homo sapiens), P00533 [T790M], sequence (P00533 whole entry T790M): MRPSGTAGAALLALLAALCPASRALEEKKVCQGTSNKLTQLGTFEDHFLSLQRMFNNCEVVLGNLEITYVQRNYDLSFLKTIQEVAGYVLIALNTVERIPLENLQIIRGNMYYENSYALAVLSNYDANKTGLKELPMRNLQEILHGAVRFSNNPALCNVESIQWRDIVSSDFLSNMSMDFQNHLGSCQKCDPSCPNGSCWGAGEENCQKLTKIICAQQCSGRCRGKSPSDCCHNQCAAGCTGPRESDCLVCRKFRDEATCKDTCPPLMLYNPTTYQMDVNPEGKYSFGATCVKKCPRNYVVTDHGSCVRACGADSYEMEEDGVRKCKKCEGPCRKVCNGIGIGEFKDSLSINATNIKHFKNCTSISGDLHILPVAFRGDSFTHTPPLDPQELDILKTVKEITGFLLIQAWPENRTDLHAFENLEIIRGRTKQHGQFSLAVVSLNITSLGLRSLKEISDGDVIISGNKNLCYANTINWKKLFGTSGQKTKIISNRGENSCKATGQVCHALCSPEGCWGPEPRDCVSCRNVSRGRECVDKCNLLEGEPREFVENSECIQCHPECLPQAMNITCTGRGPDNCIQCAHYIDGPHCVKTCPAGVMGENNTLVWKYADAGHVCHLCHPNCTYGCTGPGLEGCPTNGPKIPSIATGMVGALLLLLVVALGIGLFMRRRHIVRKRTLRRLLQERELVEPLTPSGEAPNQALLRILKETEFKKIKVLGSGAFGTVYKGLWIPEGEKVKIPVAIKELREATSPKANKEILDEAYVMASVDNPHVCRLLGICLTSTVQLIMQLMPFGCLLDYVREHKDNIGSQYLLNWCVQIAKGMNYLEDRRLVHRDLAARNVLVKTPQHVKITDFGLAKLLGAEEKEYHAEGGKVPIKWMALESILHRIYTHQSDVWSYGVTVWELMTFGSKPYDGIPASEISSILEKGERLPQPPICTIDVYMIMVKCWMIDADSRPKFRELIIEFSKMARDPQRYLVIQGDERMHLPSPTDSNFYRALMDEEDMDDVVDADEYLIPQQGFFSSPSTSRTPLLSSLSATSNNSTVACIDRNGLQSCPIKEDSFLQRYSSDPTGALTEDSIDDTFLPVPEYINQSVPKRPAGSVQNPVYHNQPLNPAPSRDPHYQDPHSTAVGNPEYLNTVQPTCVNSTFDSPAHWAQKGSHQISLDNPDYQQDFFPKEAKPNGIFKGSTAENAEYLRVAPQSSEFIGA
Voltage-gated inwardly rectifying potassium channel KCNH2, sequence (Q12809 whole entry): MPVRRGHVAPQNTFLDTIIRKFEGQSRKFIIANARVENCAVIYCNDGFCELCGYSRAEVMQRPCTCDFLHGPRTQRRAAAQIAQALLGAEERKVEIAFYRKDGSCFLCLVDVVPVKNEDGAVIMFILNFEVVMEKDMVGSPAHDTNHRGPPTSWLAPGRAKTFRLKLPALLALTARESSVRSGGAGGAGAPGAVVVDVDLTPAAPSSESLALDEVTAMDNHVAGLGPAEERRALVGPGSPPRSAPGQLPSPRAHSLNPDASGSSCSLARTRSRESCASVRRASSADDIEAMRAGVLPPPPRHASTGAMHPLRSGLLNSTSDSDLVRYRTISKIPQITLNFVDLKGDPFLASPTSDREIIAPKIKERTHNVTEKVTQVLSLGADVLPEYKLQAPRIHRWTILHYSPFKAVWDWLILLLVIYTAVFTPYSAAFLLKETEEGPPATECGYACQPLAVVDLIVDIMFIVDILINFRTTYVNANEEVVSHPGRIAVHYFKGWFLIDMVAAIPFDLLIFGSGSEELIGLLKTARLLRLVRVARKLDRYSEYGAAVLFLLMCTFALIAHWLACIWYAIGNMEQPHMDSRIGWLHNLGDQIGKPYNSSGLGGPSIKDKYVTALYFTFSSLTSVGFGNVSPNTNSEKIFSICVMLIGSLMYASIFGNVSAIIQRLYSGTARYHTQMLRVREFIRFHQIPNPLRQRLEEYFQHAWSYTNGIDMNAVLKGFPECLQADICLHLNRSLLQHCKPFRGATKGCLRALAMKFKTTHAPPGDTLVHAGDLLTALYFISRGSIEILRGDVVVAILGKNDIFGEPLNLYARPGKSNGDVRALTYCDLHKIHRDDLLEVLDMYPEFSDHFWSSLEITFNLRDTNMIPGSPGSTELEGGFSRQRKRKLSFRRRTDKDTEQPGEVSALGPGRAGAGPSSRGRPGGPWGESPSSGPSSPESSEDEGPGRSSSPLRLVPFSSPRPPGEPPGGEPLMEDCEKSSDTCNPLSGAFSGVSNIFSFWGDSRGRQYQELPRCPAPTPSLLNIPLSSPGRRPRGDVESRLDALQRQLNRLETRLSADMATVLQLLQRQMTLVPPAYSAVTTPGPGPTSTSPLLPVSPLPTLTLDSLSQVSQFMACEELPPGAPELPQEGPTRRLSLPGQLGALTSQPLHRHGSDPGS

As for `COc1cc2ncnc(Nc3ccc(F)c(Cl)c3)c2cc1OCCCN1CCOCC1` [GEFITINIB], the Activity result in series [1] and in [2] was “Non-toxic” throughout.

For the compound `CN(C)C/C=C/C(=O)N1CCOc2cc3ncnc(Nc4ccc(OCc5cccc(F)c5)c(Cl)c4)c3cc21`, the inhibition result in [3] is “Active”. Further, the IC50 in series [4] was greater than 10 µM; in series [5], greater than 10 µM; in series [6], greater than 10 µM; in series [7], greater than 10 µM; in series [8], greater than 10 µM; in series [9], 6.2 µM. The compound also registered an IC50 in series [10] greater than 10 µM.

Take `Fc1ccc(Nc2ncnc3cc4c(cc23)NCCO4)cc1Cl`: the Ratio IC50 in [11] is 20000. The compound further had an IC50 in series [12] of 0.00129 µM.

In the case of `CN(C)C/C=C/C(=O)N1CCOc2cc3ncnc(Nc4ccc(F)c(Cl)c4)c3cc21`, the inhibition result in series [3] and in series [24] was “Active” throughout. Besides, the Activity result in series [1] and in series [2] was “Non-toxic” throughout. Besides, the inhibition in vivo at 200 mg/kg/day in series [13] worked out at 66.8%. Moreover, the F in series [14] was found to be 26.1%. The Cmax in series [15] was 360 nM; in [16], 290 nM. The Tmax was 0.75 h in series [17] and 2 min in [18]. Moreover, the half-life in [19] came out at 9.13 h; in [21], 12.7 h. In addition, the AUC in series [20] was 133 µM·min; in series [22], 25.4 µM·min. Also, the IC50 in [4], in series [5], in [6], in series [7], in series [8] and in [23] was greater than 10 µM throughout. In addition, the IC50 in [9] was 25.4 µM; in [10], greater than 10 µM.

The values are drawn from ChEMBL document CHEMBL2440024, “Design, Synthesis, and Biological Evaluation of Novel Conformationally Constrained Inhibitors Targeting EGFR” (ACS Med Chem Lett, 2013).
